Shown is part of a subset that was picked to be rich in hits.
UPR CHOP act: activators of apoptotic arm of unfolded protein response (CHOP) | AID 449763 | CHO-CHOP luciferase reporter, UPR activation, luminescence; percent of tunicamycin response over DMSO baseline | activation, % at 10 µM | 330,000 tested, 0.34% active;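 active = at 10 µM dose, activation of 40% or more, normalized to positive control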;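 note: 100% = tunicamycin at 10 µg/mL and 0% = DMSO alone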
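Evaluation: % reporter activation, DMSO baseline versus tunicamycin full activation; System: CHO-CHOP luciferase reporter cell line; Input: 500 cells/well; Incubation: 6 h compound treatment, 37 °C; Measured by: Steady-Glo luciferase luminescence; Dosing: one dose, 10 µM in 0.5% DMSO; Buffer or medium: F12 medium, 10% FBS; Benchmarks: positive tunicamycin 10 µg/mL, negative DMSO alone.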
L major viab: reduces viability of Leishmania major promastigotes; inhibition, % at 10 µM; 200,000 tested, 9% active; resazurin fluorescence viability; in the data active = inhibition above about 50%;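 note: promastigotes grown with compound for 44 hours at 28 °C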
UPR XBP1 act: activators of adaptive arm of unfolded protein response (XBP1); CHO-XBP1 luciferase reporter, IRE1-XBP1 UPR activation, luminescence; percent of tunicamycin response, DMSO as zero; activation, % at 20 µM; AID 463104; 330,000 tested, 0.33% active;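 active = versus positive control, 20 µM dose yields 30% or more activation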;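 note: 100% = tunicamycin at 10 µg/mL and 0% = DMSO only wells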
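assay system = CHO-XBP1 luciferase reporter cells | amount = 1000 cells/well | buffer or medium = F12 plus 10% FBS | compound dosing = single point, 20 µM final compound, 1% DMSO | incubation = 16-18 h cell attachment at 37 °C, then 6 h compound exposure | detection = Steady-Glo luminescence read | controls = tunicamycin 10 µg/mL and vehicle-only wells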
CHOP inh: CHOP inhibition in unfolded protein response. inhibition, % at 10 µM. CHO-K1 CHOP-promoter luciferase, tunicamycin-induced, 15-18 h. 220,000 tested, 3.8% active;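 active = compounds that reduced the stress-induced luciferase reporter signal by more than about 70% of percent inhibition, limit read from the data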;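 note: 0% = tunicamycin plus vehicle and 100% = wells without tunicamycin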
T cruzi inh: blocks replication of Trypanosoma cruzi | 300,000 tested, 1.4% active | AID 1885 | T. cruzi beta-gal in NIH3T3, luminescence, 90 h | inhibition, % (no concentration beside the values);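 active = mean inhibition across valid replicates above about 55%, limit read from the data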;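 note: signal also drops with host cell toxicity which is not excluded here; 0% = plate median of DMSO wells and 100% = zero luminescence signal; higher percent means less beta-gal luminescence so fewer parasites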
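Test system: β-gal T. cruzi (Tulahuen C4) inside NIH/3T3 cells / Quantity: 5,000 cells/well / Measured by: luminescence from GalScreen with 0.05% NP40, read after 60 min / Medium: DMEM plus 2% FBS / Measure: parasite load inhibition, % / Reagent: Tulahuen C4 trypomastigotes, 5000/well / Schedule: co-culture of at least 90 h after 3 h attachment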
Dynein transport: blocks dynein driven cargo transport along microtubules | 3617.4 mouse cells, GR-EGFP nuclear translocation imaging; test concentration mostly 20 µM; stimulated with dexamethasone, 1 µM; active compounds read low | z-score, hits read low | 220,000 tested, 0.47% active | AID 1381;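 active = plate z-score of nuclear minus cytoplasmic receptor signal below a set negative limit, without overly bright fluorescence or cell loss, cut at about -3.5 in these data, passing the limit was not always enough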;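 note: z-score of nuclear minus cytoplasmic ring GR-EGFP intensity difference per well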
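Medium: Induction medium lacking tetracycline, stripped serum | Probe or stimulus: 1.0 µM final dexamethasone stimulus | Schedule: 48 h induction, then 1 h compound, then 30 min agonist, 37 °C | Signal: Automated 10x imaging of fixed Hoechst-stained cells | Evaluation: Per-cell GR-EGFP intensity, nucleus versus surrounding cytoplasmic ring, well-averaged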
* marks the source's active call; other numbers are inactive results; / = not tested or not shown.

SMILES	UPR CHOP act	L major viab	UPR XBP1 act	CHOP inh	T cruzi inh	Dynein transport
CSCc1cccc(C(=O)OC(C)C(=O)Nc2c(C)n(C)n(-c3ccccc3)c2=O)c1 (stereo not drawn)	-1	/	-1	/	/	/
O=C(N/N=C/c1ccoc1)c1ccccc1Br	0	/	-7	/	-14	/
C=CCNC(=S)N/N=C/c1ccc(C(C)(C)C)cc1	/	18	/	95*	5	-0.77
CCOC(=O)c1ccc(-c2c(-c3ccccc3OC)sc3ccc(OC)cc23)cc1F	0	/	0	/	/	/
NC(=O)CC(NC(=O)Cc1ccc(Cl)cc1)c1ccc(NCCOc2ccccc2)c([N+](=O)[O-])c1 (stereo not drawn)	1	/	0	/	12	/
COc1ccc(NC(=O)c2ccc(C)cc2)c[n+]1[O-]	/	/	/	/	-5	/
CCOc1ccc(C(C)=O)cc1CN1C(=O)C(=O)N(CC)C1=O	1	-2	-2	-4	1	3.6
Cc1cccc(-n2c(C)cc(C=C(C#N)C#N)c2C)c1	-1	62*	-2	17	-9	1.3
Cc1ccc(/C=N/NC(=O)CN(Cc2ccccc2)S(=O)(=O)c2ccc3c(c2)OCCO3)cc1	1	95*	-1	52	21	0.2
Cc1cccc(NC(=S)NCC23C=CC(O2)C2C(=O)N(c4ccc(Cl)cc4)C(=O)C23)c1 (stereo not drawn)	0	53*	-1	20	-3	-0.67
Cc1[nH]c2ccccc2c1/C=N/NC(=S)NC(C)C	1	31	3	-23	4	2.3
COc1ccc(OC)c(S(=O)(=O)NC2CCSc3ccccc32)c1 (stereo not drawn)	0	/	1	/	13	/
O=C(COc1ccc2c3c(c(=O)oc2c1)CCCC3)N1CCN(c2ccccc2)CC1	1	/	-3	/	10	/
CCCCC(c1nnnn1CC1CCCO1)N1CCN(Cc2ccccc2)CC1 (stereo not drawn)	0	3	-2	8	3	-0.3
O=C(NC1CCCCCCC1)c1cc(COc2ccc3ncccc3c2)on1	/	0	/	81*	14	0.21
CC[n+]1c(C=C2C=C(C)OC(C)=C2)sc2ccccc21	-1	100*	-4	23	73*	-2.3
COc1ccc(Sc2cc(C(F)(F)F)nc(-c3ccccn3)n2)cc1	1	13	-2	83*	-19	0.57
CCOC(=O)C1C(c2ccccc2Cl)NC(=O)N(C)C1(O)C(F)(F)F (stereo not drawn)	-2	3	0	70*	-26	-0.4
COc1cc(/C=C(\C#N)c2ccccn2)ccc1OCC(=O)Nc1ccc(Br)cc1	-1	3	5	70*	-1	-0.71
CCOc1ccc(N(CC(=O)NCCC2=CCCCC2)S(=O)(=O)c2ccccc2)cc1	-3	3	0	13	62*	0.32
CSc1ccccc1NC(=S)N/N=C/c1cccn1Cc1cccc(C)c1	1	33	-2	-6	65*	0.4
C#CCNC(=O)C1=C[C@@H](c2ccc(C(F)(F)F)cc2)[C@H](CCCO)[C@@H](OCC)O1	-1	-3	0	-3	4	0.52
CCC(=O)NC(c1ccc(C)cc1)c1cc(Cl)c2cccnc2c1O (stereo not drawn)	3	/	2	/	/	/
C=CCn1cc(/C=N/Nc2nc3ccccc3[nH]2)c2ccccc21	5	101*	3	59	15	-0.057
O=C(CN1C(=O)C(=O)N(C2CCCC2)C1=O)Nc1ccc([N+](=O)[O-])cc1	1	/	1	/	/	/
SMILES	UPR CHOP act	L major viab	UPR XBP1 act	CHOP inh	T cruzi inh	Dynein transport
Cc1cc(C)cc(NC(=O)Cn2c(=O)oc3cc(S(=O)(=O)N4CC(C)CC(C)C4)ccc32)c1 (stereo not drawn)	2	-15	-4	83*	-8	-0.079
CC(COc1cccc2ccccc12)CN1CCN(C)CC1 (stereo not drawn)	1	83*	0	29	66*	0.4
CSc1nc(N)nc(SCC(=O)Nc2ccc(Cl)cc2)c1C#N	-3	100*	0	10	14	-0.31
Oc1ccc(Nc2ncnc3ccccc23)cc1	2	/	-5	/	-9	/
C/C(=N\NC(=O)C1CC1(c1ccccc1)c1ccccc1)c1cccc([N+](=O)[O-])c1 (stereo not drawn)	0	60*	-3	13	15	0.27
Oc1[nH]c2ccccc2c1N=Nc1ccccc1	4	/	1	17	-12	-0.45
CCSC1=NC(C)(C)C=C(/C=C/c2ccc(Cl)cc2Cl)N1	5	100*	-1	35	28	-1.6
CCOc1cc(N2CCOCC2)c(OCC)cc1NC(=O)c1ccccc1C	-1	3	-7	21	-37	-1.1
CCn1nnnc1SCC(=O)N1c2ccccc2CCc2ccccc21	0	53*	0	26	11	0.75
Cc1ccc(C(=O)NCCCN2CCOCC2)c(Cl)c1	4	/	-7	/	1	/
Cc1cccc(N=Cc2cc3c(cc2[N+](=O)[O-])OCO3)c1	0	20	-2	28	-2	-0.78
O=C(Cc1cccc(C(F)(F)F)c1)NCc1cccnc1	0	/	-4	/	-9	/
COc1cc(/C=C/C(=O)Nc2nnc(CC(C)C)s2)cc(OC)c1OC	3	59*	-3	90*	1	-0.0012
Cc1cc(C)c2[nH]c(O)c(N=NC(=S)NCC3CCCO3)c2c1 (stereo not drawn)	1	14	-1	-35	-23	0.38
O=C(c1cc(N2C(=O)C3C4CCC(C4)C3C2=O)ccc1Cl)N1CCCCCC1 (stereo not drawn)	-1	-4	-2	0	8	-0.26
O=C(NC1=NCCS1)c1cccc(S(=O)(=O)N2CCOCC2)c1	-1	/	0	/	/	/
COC(=O)CN(c1cc(Cl)ccc1OC)S(=O)(=O)c1ccc(C)cc1	0	/	-2	-8	-13	-0.23
Cc1ccc2oc(=O)c3cnn(CC(=O)Nc4cc(-c5cccc(F)c5)no4)c3c2c1	-1	2	0	96*	-7	0.98
Cc1ccc(S(=O)(=O)N2CCN(C(=O)COC(=O)C3CCC3)CC2)c(C)c1	-2	/	-2	/	-15	/
CCOC(=O)c1cnn(-c2cc(C)nc3c(-c4ccc(Cl)cc4)c(C)nn23)c1N	/	1	/	84*	/	-0.47
Cc1cc(OCC(=O)Nc2cc(-c3nn4c(C)nnc4s3)ccc2C)ccc1Cl	5	-1	0	95*	/	-0.064
COc1ccc(-c2nc(CN3CCN(c4cc(C)nc(C)c4)CC3)c(C)o2)c2ccccc12	2	100*	7	31	36	-2.9
CC1CCc2c(sc3ncnc(SCC(=O)N(C)C4CCS(=O)(=O)C4)c23)C1 (stereo not drawn)	1	/	0	/	/	/
COc1cc2c(cc1NC(=O)Nc1cccc(C)c1)oc1ccccc12	0	-2	-1	90*	34	-0.15
